How the values were obtained:
Format in all cases: cell-based
[1] = molecular target: T1, Tubulin (Homo sapiens) (UniProt P68371+Q9H4B7+P0DPH7+P68366+Q13509+Q71U36+P04350+Q3ZCM7+P07437+P68363+Q9BQE3+Q6PEY2+Q13885+Q9BVA1+Q9BUF5); assay: Stabilization of microtubules in human QBI293 cells assessed as fold change in acetylated tubulin levels at 1 uM after 4 hrs by ELISA relative to DMSO
Outline: (§1)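 QBI293 cells were grown in DMEM with 10% FBS, 2 mM L-glutamine and penicillin/streptomycin, then plated at 6 × 10^5 cells/well and left overnight. Medium was replaced with fresh medium holding vehicle (DMSO) or compound, and cells were incubated 4 h. Whole-cell extract supernatants were protein-normalized by BCA assay. AcTub and α-tubulin were quantified by ELISA against standard curves. Values are fold-change over DMSO, analysed by one-way ANOVA.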

[2] = molecular target: T1, Tubulin (Homo sapiens); assay: Stabilization of microtubules in human QBI293 cells assessed as fold change in acetylated tubulin levels at 10 uM after 4 hrs by ELISA relative to cevipabulin
[3] = molecular target: T1, Tubulin (Homo sapiens); assay: Stabilization of microtubules in human QBI293 cells assessed as fold change in acetylated tubulin levels at 10 uM after 4 hrs by ELISA relative to DMSO; outline: as §1
[4] = molecular target: T1, Tubulin (Homo sapiens); assay: Stabilization of microtubules in human QBI293 cells assessed as increase in acetylated tubulin levels after 4 hrs by ELISA
Outline: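 QBI293 cells are grown in DMEM with 10% FBS, 2 mM L-glutamine and penicillin/streptomycin, plated at 6 × 10^5 cells/well and incubated overnight. […] Acetyl- and total α-tubulin in whole-cell extract supernatants are measured by ELISA against standard curves, with protein by BCA. Values are fold-change over DMSO; AcTub is also given relative to 100 nM cevipabulin positive control. Significance is by one-way ANOVA.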

[5] = molecular target: T1, Tubulin (Homo sapiens); assay: Stabilization of microtubules in human QBI293 cells assessed as fold change in alpha tubulin levels at 10 uM after 4 hrs by ELISA relative to DMSO; outline: as §1
[6] = molecular target: T1, Tubulin (Homo sapiens); assay: Stabilization of microtubules in human QBI293 cells assessed as fold change in alpha tubulin levels at 1 uM after 4 hrs by ELISA relative to DMSO; outline: as §1
[7] = molecular target: T1, Tubulin (Homo sapiens); assay: Stabilization of microtubules in human QBI293 cells assessed as fold change in acetylated tubulin levels at 1 uM after 4 hrs by ELISA relative to cevipabulin

SMILES: CC(Nc1c(-c2c(F)cc(F)cc2F)c(Cl)nc2ncnn12)C(F)F (centres undefined)
- fold change (FC) [1]: 1.28
- fold change (FC) [2]: 0.35
- fold change (FC) [3]: 1.82
- Activity [4]: Dose-dependent effect
- fold change (FC) [5]: 1.17
- fold change (FC) [6]: 1.19
- fold change (FC) [7]: 0.3

SMILES: Fc1cc(F)c(-c2c(Cl)nc3ncnn3c2N2CCCCCCC2)c(F)c1
- fold change (FC) [1]: 3.7
- fold change (FC) [2]: 0.7
- fold change (FC) [3]: 7.16
- Activity [4]: Dose-dependent effect
- fold change (FC) [5]: 1.28
- fold change (FC) [6]: 1.01
- fold change (FC) [7]: 0.36

SMILES: C[C@H](Nc1c(-c2ccccc2F)c(Cl)nc2ncnn12)C(F)(F)F
- fold change (FC) [1]: 1.73
- fold change (FC) [2]: 0.26
- fold change (FC) [3]: 3.56
- Activity [4]: Dose-dependent effect
- fold change (FC) [5]: 1.05
- fold change (FC) [6]: 1.09
- fold change (FC) [7]: 0.13

SMILES: C[C@H](Nc1c(-c2cc(F)cc(F)c2)c(Cl)nc2ncnn12)C(F)(F)F
- fold change (FC) [1]: 1.52
- fold change (FC) [2]: 0.3
- fold change (FC) [3]: 3.97
- Activity [4]: Dose-dependent effect
- fold change (FC) [5]: 1.12
- fold change (FC) [6]: 1.12
- fold change (FC) [7]: 0.12

SMILES: CCCNc1c(-c2c(F)cc(F)cc2F)c(Cl)nc2ncnn12
- fold change (FC) [1]: 1.15
- fold change (FC) [2]: 0.26
- fold change (FC) [3]: 1.14
- fold change (FC) [5]: 0.86
- fold change (FC) [6]: 1.14
- fold change (FC) [7]: 0.27

SMILES: Fc1cc(F)c(-c2c(Cl)nc3ncnn3c2NCc2ccccc2)c(F)c1
- fold change (FC) [1]: 1.05
- fold change (FC) [2]: 0.22
- fold change (FC) [3]: 1.49
- Activity [4]: Dose-dependent effect
- fold change (FC) [5]: 1.06
- fold change (FC) [6]: 1
- fold change (FC) [7]: 0.16

SMILES: CC(Oc1c(-c2c(F)cc(F)cc2F)c(Cl)nc2ncnn12)C(F)(F)F (centres undefined)
- fold change (FC) [1]: 0.91
- fold change (FC) [2]: 0.21
- fold change (FC) [3]: 1.01
- fold change (FC) [5]: 1.04
- fold change (FC) [6]: 1.03
- fold change (FC) [7]: 0.19

SMILES: C[C@H](Nc1c(-c2c(F)cc(F)cc2F)c(Cl)nc2ncnn12)C(C)(C)C
- Activity [4]: Dose-dependent effect

SMILES: C[C@H](Nc1c(-c2c(F)cc([S@@+]([O-])CCCN(C)C)cc2F)c(Cl)nc2ncnn12)C(F)(F)F
- fold change (FC) [1]: 1.49
- fold change (FC) [2]: 0.32
- fold change (FC) [3]: 1.39
- fold change (FC) [5]: 0.98
- fold change (FC) [6]: 1.22
- fold change (FC) [7]: 0.34

SMILES: CC(C)Nc1c(-c2c(F)cc(F)cc2F)c(Cl)nc2ncnn12
- fold change (FC) [1]: 1.15
- fold change (FC) [2]: 0.27
- fold change (FC) [3]: 2.01
- Activity [4]: Dose-dependent effect
- fold change (FC) [5]: 0.98
- fold change (FC) [6]: 0.92
- fold change (FC) [7]: 0.15

SMILES: C[C@H](Nc1c(-c2cc(F)ccc2F)c(Cl)nc2ncnn12)C(F)(F)F
- fold change (FC) [1]: 1.4
- fold change (FC) [2]: 0.22
- fold change (FC) [3]: 4.1
- Activity [4]: Dose-dependent effect
- fold change (FC) [5]: 0.9
- fold change (FC) [6]: 1.05
- fold change (FC) [7]: 0.07

SMILES: C[C@H](Nc1c(-c2ccccc2)c(Cl)nc2ncnn12)C(F)(F)F
- fold change (FC) [1]: 1.11
- fold change (FC) [2]: 0.3
- fold change (FC) [3]: 2.07
- Activity [4]: Dose-dependent effect
- fold change (FC) [5]: 1.03
- fold change (FC) [6]: 1.09
- fold change (FC) [7]: 0.12

SMILES: C[C@H](Nc1c(-c2c(F)cc(S(=O)(=O)CCCN(C)C)cc2F)c(Cl)nc2ncnn12)C(F)(F)F
- fold change (FC) [1]: 1.13
- fold change (FC) [2]: 0.23
- fold change (FC) [3]: 1.08
- fold change (FC) [5]: 1.07
- fold change (FC) [6]: 0.7
- fold change (FC) [7]: 0.24

SMILES: Fc1cc(F)c(-c2c(Cl)nc3ncnn3c2NC2CCCC2)c(F)c1
- fold change (FC) [1]: 2.03
- fold change (FC) [2]: 0.45
- fold change (FC) [3]: 4.83
- Activity [4]: Dose-dependent effect
- fold change (FC) [5]: 0.98
- fold change (FC) [6]: 1.03
- fold change (FC) [7]: 0.27

SMILES: C[C@H](Nc1c(Cc2c(F)cc(F)cc2F)c(Cl)nc2ncnn12)C(F)(F)F
- fold change (FC) [1]: 1.26
- fold change (FC) [2]: 0.1
- fold change (FC) [3]: 1.43
- fold change (FC) [5]: 1.05
- fold change (FC) [6]: 1.01
- fold change (FC) [7]: 0.09

SMILES: CC(C)[C@@H](Nc1c(-c2c(F)cc(F)cc2F)c(Cl)nc2ncnn12)C(F)(F)F
- Activity [4]: Dose-dependent effect

SMILES: CC(C)[C@H](C)Nc1c(-c2c(F)cc(F)cc2F)c(Cl)nc2ncnn12
- Activity [4]: Dose-dependent effect

SMILES: C[C@H](Nc1c(-c2c(F)cc(F)cc2F)c(Cl)nc2ncnn12)C(F)(F)F
- Activity [4]: Dose-dependent effect

SMILES: CC(C)(C)CNc1c(-c2c(F)cc(F)cc2F)c(Cl)nc2ncnn12
- Activity [4]: Dose-dependent effect

SMILES: C[C@H](Nc1c(-c2ccc(C#N)cc2F)c(Cl)nc2ncnn12)C(F)(F)F
- fold change (FC) [1]: 2.01
- fold change (FC) [2]: 0.67
- fold change (FC) [3]: 3.64
- fold change (FC) [5]: 1
- fold change (FC) [6]: 1
- fold change (FC) [7]: 0.37

SMILES: Nc1c(-c2c(F)cc(F)cc2F)c(Cl)nc2ncnn12
- fold change (FC) [1]: 1.18
- fold change (FC) [2]: 0.08
- fold change (FC) [3]: 1.12
- fold change (FC) [5]: 1.05
- fold change (FC) [6]: 1.08
- fold change (FC) [7]: 0.09

SMILES: C[C@H](Nc1c(-c2c(F)cc([S+](C)[O-])cc2F)c(Cl)nc2ncnn12)C(F)(F)F (some centres undefined)
- fold change (FC) [1]: 0.84
- fold change (FC) [2]: 0.21
- fold change (FC) [3]: 0.87
- fold change (FC) [5]: 0.93
- fold change (FC) [6]: 0.96
- fold change (FC) [7]: 0.21

SMILES: C[C@H](Nc1c(-c2c(F)cc(S(C)(=O)=O)cc2F)c(Cl)nc2ncnn12)C(F)(F)F
- fold change (FC) [1]: 1.21
- fold change (FC) [2]: 0.19
- fold change (FC) [3]: 1.23
- fold change (FC) [5]: 1.02
- fold change (FC) [6]: 1.03
- fold change (FC) [7]: 0.19

SMILES: C[C@H](Nc1c(-c2c(F)cc(N)cc2F)c(Cl)nc2ncnn12)C(F)(F)F
- fold change (FC) [1]: 0.94
- fold change (FC) [2]: 0.13
- fold change (FC) [3]: 0.69
- fold change (FC) [5]: 0.96
- fold change (FC) [6]: 0.97
- fold change (FC) [7]: 0.17

SMILES: Fc1cc(F)c(-c2c(Cl)nc3ncnn3c2NC2CC2)c(F)c1
- fold change (FC) [1]: 1.17
- fold change (FC) [2]: 0.07
- fold change (FC) [3]: 1.27
- fold change (FC) [5]: 1.26
- fold change (FC) [6]: 1.2
- fold change (FC) [7]: 0.07

SMILES: CC(C)[C@@H](C)Nc1c(-c2ccc(C#N)cc2F)c(Cl)nc2ncnn12 (stereo in doubt; 68)
- fold change (FC) [1]: 2.15
- fold change (FC) [2]: 0.5
- fold change (FC) [3]: 2.29
- fold change (FC) [5]: 0.92
- fold change (FC) [6]: 0.95
- fold change (FC) [7]: 0.47

SMILES: CC(C)[C@@H](C)Nc1c(-c2ccc(C#N)cc2F)c(Cl)nc2ncnn12 (stereo in doubt; 67)
- fold change (FC) [1]: 2.79
- fold change (FC) [2]: 0.75
- fold change (FC) [3]: 3.42
- fold change (FC) [5]: 0.93
- fold change (FC) [6]: 0.99
- fold change (FC) [7]: 0.61

SMILES: Oc1c(-c2c(F)cc(F)cc2F)c(Cl)nc2ncnn12
- fold change (FC) [1]: 1.04
- fold change (FC) [2]: 0.17
- fold change (FC) [3]: 1.03
- fold change (FC) [5]: 1.02
- fold change (FC) [6]: 1.06
- fold change (FC) [7]: 0.17

SMILES: N#Cc1cc(F)c(-c2c(Cl)nc3ncnn3c2N2CCCCCCC2)c(F)c1
- fold change (FC) [1]: 3.24
- fold change (FC) [2]: 0.79
- fold change (FC) [3]: 4.4
- fold change (FC) [5]: 0.99
- fold change (FC) [6]: 1.01
- fold change (FC) [7]: 0.58

SMILES: Fc1cc(F)c(-c2c(Cl)nc3ncnn3c2Nc2ccccc2)c(F)c1
- fold change (FC) [1]: 1.14
- fold change (FC) [2]: 0.08
- fold change (FC) [3]: 1.05
- fold change (FC) [5]: 0.96
- fold change (FC) [6]: 1.1
- fold change (FC) [7]: 0.09

Reference: ChEMBL document CHEMBL4732138, “Evaluation of the Structure-Activity Relationship of Microtubule-Targeting 1,2,4-Triazolo[1,5-a]pyrimidines Identifies New Candidates for Neurodegenerative Tauopathies” (J Med Chem, 2021)
